Data reported in ChEMBL document CHEMBL4325910, “Design and synthesis of rosiglitazone-ferulic acid-nitric oxide donor trihybrids for improving glucose tolerance” (Eur J Med Chem, 2019).
Calls of active or inactive are those of the source. The rule behind the calls is not given here.

Experiments:
3T3-L1 [1] = assay: Inhibition of MDA level in TNF-alpha-induced insulin resistant mouse 3T3L1 cells 10 uM after 48 hrs; type: functional, cell-based
Outline: (§1)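 3T3-L1 preadipocytes were differentiated, and mature adipocytes made insulin resistant with TNF-α (4 ng/mL) daily for 4 days. Cells were then treated in triplicate for 48 h, with or without 20 μM C-PTIO. Lysate GSH, SOD and MDA were measured with kits. Three experiments, mean ± SD.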

Mus musculus [2] = assay: Antidiabetic activity in spontaneous db/db BKS.Cg-Dock7m +/+ Leprdb/J mouse assessed as decrease in fasting blood glucose level at 10 mg/kg, po administered as daily dose via gavage for 18 days measured on day 9 post last dose by glucometric analysis; type: functional, organism-based
Outline: (§2)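 Male db/db mice (BKS.Cg-Dock7m +/+ Leprdb/J), 6 weeks old on purchase, randomized, n=8 per group. Dosed by gavage in 0.5% CMC-Na daily for 18 consecutive days. Vehicle-dosed db/db and C57BL/6 mice served as model and control. Fasting glucose was read by glucometer every three days. On day 12, after an overnight fast, 2 g/kg glucose was given orally. Blood glucose was read at 0–120 min and AUC calculated. Mean ± SEM.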

Platelet [3] = assay: Antiplatelet activity in platelet rich plasma (unknown origin) assessed as inhibition of arachidonic acid-induced platelet aggregation at 2 mM relative to control; type: functional
Platelet [4] = assay: Antiplatelet activity in platelet rich plasma (unknown origin) assessed as inhibition of arachidonic acid-induced platelet aggregation at 4 mM relative to control; type: functional
Platelet [5] = assay: Antiplatelet activity in platelet rich plasma (unknown origin) assessed as inhibition of ADP-induced platelet aggregation at 2 mM relative to control; type: functional
[6] = Toxicity in ICR mouse assessed mouse mortality at 5000 mg/kg, po administered as single dose via gavage treated on day 1 and measured daily up to 14 days; type: organism-based; details: in vivo, 336 h
Outline: (§3)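 Mice of both sexes, 7 weeks old, were randomized and given one oral gavage dose on day 1. Dose levels were 500, 1000, 2000, 3000, 4000 or 5000 mg/kg, or 2000, 4000 and 5000 mg/kg, with n = 10 per group. Behaviour, health and mortality were checked daily for 14 days, and total deaths were counted on day 14. LD50 was calculated with 95% confidence limits.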

3T3-L1 [7] = assay: Induction of nitric oxide production in TNF-alpha-induced insulin resistant mouse 3T3L1 cells at 10 uM after 0.5 to 6 hrs by DAF-FM-2DA dye based fluorescence assay; type: functional, cell-based
Outline: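 Insulin-resistant 3T3-L1 adipocytes (TNF-α 4 ng/mL, 4 days) were treated for varying times, with or without 20 μM C-PTIO. Vehicle was DMSO 0.1% or NaOH 10 μM. Cells were washed in KRP, loaded with 10 μM DAF-FM-2DA in pH 7.4 PBS at 37 °C for 30 min, and read at Ex/Em 485/515 nm. Three experiments.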

3T3-L1 [8] = assay: Inhibition of ROS production in TNF-alpha-induced insulin resistant mouse 3T3L1 cells at 10 uM after 48 hrs in presence of nitric oxide scavenger C-PTIO by DCFH-DA dye-based fluorescence assay; type: functional, cell-based
Platelet [9] = assay: Antiplatelet activity in platelet rich plasma (unknown origin) assessed as inhibition of arachidonic acid-induced platelet aggregation at 16 mM relative to control; type: functional
Mus musculus [10] = assay: Antidiabetic activity in spontaneous db/db BKS.Cg-Dock7m +/+ Leprdb/J mouse assessed as decrease in blood glucose AUC at 10 mg/kg, po administered as daily dose via gavage for 18 days measured on day 12 up to 120 mins post glucose challenge by oral glucose tolerance test; type: functional, organism-based; outline: as §2
3T3-L1 [11] = assay: Induction of GSH level in TNF-alpha-induced insulin resistant mouse 3T3L1 cells at 3 to 10 uM after 48 hrs; type: functional, cell-based; outline: as §1
Mus musculus [12] = assay: Effect on lipid metabolism in spontaneous db/db BKS.Cg-Dock7m +/+ Leprdb/J mouse assessed as decrease in serum triglyceride level at 27 umol/kg, po administered as daily dose via gavage for 18 days; type: functional, organism-based
Outline: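 db/db mice were gavaged daily for 18 days in 0.5% CMC-Na (n=8 per group), with a vehicle model group. On day 19, blood was collected and serum prepared by centrifugation. Serum triglyceride and HDL were then measured.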

Mus musculus [13] = assay: Cardioprotective activity in db/db BKS.Cg-Dock7m +/+ Leprdb/J mouse assessed as decrease in serum TNF-alpha level at 27 umol/kg, po administered as daily dose via gavage treated for 18 days by ELISA; type: functional, organism-based
Outline: (§4)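 db/db mice were gavaged daily for 18 days in 0.5% CMC-Na, with vehicle-treated model and C57BL/6 control groups. Tail vein blood was collected and serum TNF-α and cTnI measured by commercial ELISA kits. Six individual experiments, mean ± SD, one-way ANOVA.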

3T3-L1 [14] = assay: Induction of nitric oxide mediated increase in insulin-stimulated 2-NBDG uptake in TNF-alpha-induced insulin resistant mouse 3T3L1 cells at 3 to 10 uM preincubated for 48 hrs followed by 2-NBDG addition measured after 30 mins in presence of nitric oxide scavenger C-PTIO by fluorescence assay; type: functional, cell-based
Outline: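 Day-8 differentiated 3T3-L1 adipocytes received TNF-α (4 ng/mL) daily for 4 days. They were pretreated in triplicate for 48 h (C-PTIO 20 μM where indicated), then given 100 μM 2-NBDG at 37 °C for 30 min in the dark, with or without insulin. After KRP washes, fluorescence was read at Ex/Em 485/515 nm. Three experiments, mean ± SD.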

[15] = Metabolic stability in simulated gastric fluid at pH 1.5 measured after 4 hrs by HPLC analysis; type: ADME; details: read-out: Stability
Outline: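 Gastric fluid was 1% pepsin in water, pH 1.5. Intestinal fluid was 1% trypsin with 0.68% KH2PO4, pH 6.8. Compound (100 mM DMSO stock) was diluted 1:1000 into each, in triplicate. Incubation was at 37 °C for 0, 2, 4, 6, 16 or 24 h. Acetonitrile (3 volumes) stopped it, then HPLC at 254 nm.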

[16] = Drug metabolism in Sprague-Dawley rat plasma after 0.5 hrs by HPLC analysis; type: ADME, cell-free; details: read-out: Drug metabolism
Outline: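 100 mM DMSO stock was diluted 1:1000 into SD rat plasma, in triplicate. Incubated with shaking at 37 °C for 0–24 h, then stopped with three volumes of acetonitrile and centrifuged.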

Platelet [17] = assay: Antiplatelet activity in platelet rich plasma (unknown origin) assessed as inhibition of ADP-induced platelet aggregation at 0.2 mM relative to control; type: functional
Mus musculus [18] = assay: Cardioprotective activity in db/db BKS.Cg-Dock7m +/+ Leprdb/J mouse assessed as decrease in serum cTnI level administered po as daily dose via gavage for 18 days by ELISA; type: functional, organism-based; outline: as §4
Mus musculus [19] = assay: Antidiabetic activity in spontaneous db/db BKS.Cg-Dock7m +/+ Leprdb/J mouse assessed as decrease in blood glucose AUC at 10 to 20 mg/kg, po administered as daily dose via gavage for 18 days measured on day 12 up to 120 mins post glucose challenge by oral glucose tolerance test; type: functional, organism-based; outline: as §2
[20] = Toxicity in ICR mouse assessed mouse mortality at 2000 mg/kg, po administered as single dose via gavage treated on day 1 and measured daily up to 14 days; type: organism-based; details: in vivo, 336 h; outline: as §3
3T3-L1 [21] = assay: Inhibition of ROS production in TNF-alpha-induced insulin resistant mouse 3T3L1 cells at 3 to 10 uM after 48 hrs in presence of nitric oxide scavenger C-PTIO by DCFH-DA dye-based fluorescence assay; type: functional, cell-based

## CN(CCOc1ccc(CC2SC(=O)NC2=O)cc1)c1ccccn1 (stereo unspecified) [ROSIGLITAZONE]
3T3-L1 [1]
  inhibition: Active
Mus musculus [2]
  Activity: Active
Platelet [3]
  inhibition at 2000 µM: 28%
Platelet [4]
  inhibition at 4000 µM: 42.2%
Platelet [5]
  inhibition at 2000 µM: 25.3%
[6]
  Activity: Toxic
3T3-L1 [7]
  Activity: inactive
3T3-L1 [8]
  inhibition: inactive
Platelet [9]
  inhibition at 16000 µM: 67.2%
Mus musculus [10]
  Activity: Active

## CCN(CC)/[N+]([O-])=N/OCOC(=O)/C=C/c1ccc(OC(=O)OCN2C(=O)SC(Cc3ccc(OCCN(C)c4ccccn4)cc3)C2=O)c(OC)c1 (stereo unspecified)
3T3-L1 [11]
  Activity: Active
Mus musculus [12]
  Activity: Active
Mus musculus [13]
  Activity: Active
3T3-L1 [14]
  Activity: inactive
[15]
  remaining at 4 h: 97%
[16]
  metabolised at 0.5 h: 23%
Platelet [17]
  inhibition at 200 µM: 9.9%
Mus musculus [18]
  Activity: Dose-dependent effect
Mus musculus [19]
  Activity: Active
[20]
  Activity: Non-Toxic
3T3-L1 [21]
  inhibition: inactive
